Measurements: ChEMBL document CHEMBL3272297, “Lipophilicity and serotonin agonist activity in a series of 4-substituted mescaline analogues” (J Med Chem, 1977)

Tests used:
[1] = 1-Octanol-water partition coefficient, log P of the compound at pH 8; assay type: physicochemical
Ovis aries [2] = organism: Ovis aries; experiment: Potency ratio, ratio of mescaline ED50 to compound ED50 for serotonin receptor in sheep umbilical artery assessed increase of mescaline-induced contraction; assay type: tissue-based
In short: (§1)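 Serotonin-receptor agonism measured in an isolated sheep umbilical artery preparation from dose-response curves giving ED50 values. The ratio (mescaline ED50 / compound ED50) is calculated from the data within each experimental series, with mescaline run as a time control. Data are reported over n tissues with the standard error of the geometric mean.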

Ovis aries [3] = organism: Ovis aries; experiment: Agonist activity at serotonin receptor in sheep umbilical artery assessed increase of mescaline-induced contraction; assay type: tissue-based; in short: as §1

Structure (SMILES) | logD [1] | Ratio ED50 (Ovis aries [2]) | ED50 (Ovis aries [3])
COc1cc(CCN)cc(OC)c1OCc1ccccc1 | 2.4 | 3.04 | 4.6 ×10⁻⁷ M
CCCOc1c(OC)cc(CCN)cc1OC | 1.7 | 3.68 | 3.8 ×10⁻⁷ M
COc1cc(CCN)cc(OC)c1OC [MESCALINE] | 0.78 |  | 1.4 ×10⁻⁶ M
CCOc1c(OC)cc(CCN)cc1OC | 1.11 | 2.06 | 6.8 ×10⁻⁷ M
COc1cc(CCN)cc(OC)c1Br | 2.03 | 7.57 | 1.85 ×10⁻⁷ M
COc1cc(CCN)cc(OC)c1OC(C)C | 1.52 | 2.8 | 5 ×10⁻⁷ M
CCCCOc1c(OC)cc(CCN)cc1OC | 2.32 | 1.27 | 1.1 ×10⁻⁶ M
